# Assay results as given in ChEMBL document CHEMBL4385611, “Difluoromethylene at the γ-Lactam α-Position Improves 11-Deoxy-8-aza-PGE1 Series EP4 Receptor Binding and Activity: 11-Deoxy-10,10-difluoro-8-aza-PGE1 Analog (KMN-159) as a Potent EP4 Agonist” (J Med Chem, 2019).
# Legend:
# [1] = target: Prostaglandin E2 receptor EP2 subtype (Homo sapiens, UniProt P43116); assay: Agonist activity at human EP2 receptor expressed in HEK293T/17 cells assessed as increase in GalphaS-mediated CREB activation at 10 uM measured after 6 to 24 hrs by SEAP reporter gene-based chemiluminescence assay relative to control; assay type: functional, cell-based
# [2] = Apparent permeability across apical to basolateral side in MDCK-MDR1 cells 120 mins by LC-MS/MS analysis; assay type: ADME, cell-based, Canis lupus familiaris; conditions: dog
# [3] = Apparent permeability across apical to basolateral side in MDCK-MDR1 cells assessed as drug recovery; assay type: ADME, cell-based, Canis lupus familiaris; conditions: dog, read-out: Drug recovery
# [4] = Apparent permeability across basolateral to apical side in MDCK-MDR1 cells 120 mins by LC-MS/MS analysis; assay type: ADME, cell-based, Canis lupus familiaris; conditions: dog
# [5] = Chemical stability in PBS buffer at pH 7.4 assessed as compound recovery at 4 degC under autoclave condition; assay type: physicochemical
# Summary of the method: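 Compound solution in PBS, pH 7.4, held at 4 °C, tested as plain aqueous solution and after autoclaving. A separate sample was exposed to Co-60 gamma irradiation. Read-out is percent of compound recovered.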
# Sequence of Prostaglandin E2 receptor EP2 subtype (P43116 whole entry): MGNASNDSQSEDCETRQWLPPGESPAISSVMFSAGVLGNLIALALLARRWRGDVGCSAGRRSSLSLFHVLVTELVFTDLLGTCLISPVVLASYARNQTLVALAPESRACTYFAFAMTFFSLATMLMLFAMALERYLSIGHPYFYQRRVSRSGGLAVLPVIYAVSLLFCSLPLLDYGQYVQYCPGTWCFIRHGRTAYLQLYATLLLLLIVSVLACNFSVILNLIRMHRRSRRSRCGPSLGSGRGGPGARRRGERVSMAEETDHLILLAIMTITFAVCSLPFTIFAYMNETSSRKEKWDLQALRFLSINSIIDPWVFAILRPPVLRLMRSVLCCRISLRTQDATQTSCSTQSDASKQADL
Activity [1] [%],Papp A→B at 2 h [2] [×10⁻⁶ cm/s],recovery [3] [%],Papp B→A at 2 h [4] [×10⁻⁶ cm/s],Drug recovery [5] [%],Compound
< 50,–,–,–,–,CCC#CC[C@H](C)[C@H](O)/C=C/[C@H]1CCC(=O)N1CCCCCCC(=O)O
–,0.59,84,11.8,100,CCC#CC[C@H](C)[C@H](O)/C=C/[C@H]1CC(F)(F)C(=O)N1CCCCCCC(=O)O
